Results: ChEMBL document CHEMBL1126707, “Tetrapeptide tachykinin antagonists: synthesis and modulation of the physicochemical and pharmacological properties of a new series of partially cyclic analogs” (J Med Chem, 1993)
In brackets after ≈: the same amount, converted by molar mass. Peptide text beside a SMILES is read from it.

Columns and labels:
Neuromedin-K receptor = biological target: T1, Neuromedin-K receptor (Rattus norvegicus, UniProt P16177); test: Tested for antagonist activity against NK-3 receptor in rat portal vein by using Neurokinin B as agonist; assay type: functional; settings: read-out: pA2 (converted)
T1 sequence (P16177 whole entry): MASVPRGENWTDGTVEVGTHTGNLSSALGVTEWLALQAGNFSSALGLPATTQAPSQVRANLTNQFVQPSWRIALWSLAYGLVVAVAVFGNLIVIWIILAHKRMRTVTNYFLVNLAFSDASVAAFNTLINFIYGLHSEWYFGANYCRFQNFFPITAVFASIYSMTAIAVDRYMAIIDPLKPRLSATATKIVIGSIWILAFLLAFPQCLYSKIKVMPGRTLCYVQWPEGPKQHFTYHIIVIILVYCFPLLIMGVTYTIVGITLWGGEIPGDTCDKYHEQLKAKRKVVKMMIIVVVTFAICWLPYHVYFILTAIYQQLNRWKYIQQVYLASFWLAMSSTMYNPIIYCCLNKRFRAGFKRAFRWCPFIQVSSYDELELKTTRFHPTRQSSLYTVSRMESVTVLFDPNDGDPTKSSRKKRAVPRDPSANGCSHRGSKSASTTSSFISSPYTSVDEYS
Procedure, shortened: (§1)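 Isolated-organ contractile bioassays: SP on rabbit vena cava (NK-1), neurokinin A on rabbit pulmonary artery (NK-2), neurokinin B on rat portal vein (NK-3); antagonist apparent affinity expressed as pA2 by Schild plot.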

Mus musculus [1] = species on record: Mus musculus; test: (§2) Binding affinity by displacement of tritiated substance P from its binding sites on membrane preparations from mouse brain
Rattus norvegicus [2] = species on record: Rattus norvegicus; test: (§3) Binding affinity by displacement of tritiated substance P from its binding sites on membrane preparations from rat brain
Substance-K receptor [3] = biological target: T2, Substance-K receptor (Oryctolagus cuniculus, UniProt P79218); test: Tested for antagonist activity against NK-2 receptor in rabbit pulmonary artery by using Neurokinin A as agonist; assay type: functional; settings: read-out: pA2 (converted); procedure, shortened: as §1
T2 sequence (P79218 whole entry): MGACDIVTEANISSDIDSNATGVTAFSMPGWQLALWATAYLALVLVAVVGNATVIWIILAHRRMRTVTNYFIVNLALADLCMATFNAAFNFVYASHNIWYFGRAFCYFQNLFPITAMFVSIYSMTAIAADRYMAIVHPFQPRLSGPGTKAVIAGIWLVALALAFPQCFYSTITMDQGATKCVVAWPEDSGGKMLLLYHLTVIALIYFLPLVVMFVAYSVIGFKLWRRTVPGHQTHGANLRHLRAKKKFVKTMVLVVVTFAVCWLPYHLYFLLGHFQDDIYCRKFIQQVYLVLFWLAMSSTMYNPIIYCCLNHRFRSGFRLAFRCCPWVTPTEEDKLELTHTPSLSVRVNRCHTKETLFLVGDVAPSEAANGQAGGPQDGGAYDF

Substance-P receptor [4] = biological target: Substance-P receptor (Homo sapiens, UniProt P25103); test: Tested for binding affinity against human NK-1 receptor
Mus musculus [5] = test: Tested for antinociceptive activity against mouse hotplate test for 10 min after intravenous injection at 0.5 […] (P*<0.05); assay type: functional
Substance-K receptor [6] = biological target: T3, Substance-K receptor (Rattus norvegicus, UniProt P16610); test: Tested for binding affinity against rat NK-2 receptor
T3 sequence (P16610 whole entry): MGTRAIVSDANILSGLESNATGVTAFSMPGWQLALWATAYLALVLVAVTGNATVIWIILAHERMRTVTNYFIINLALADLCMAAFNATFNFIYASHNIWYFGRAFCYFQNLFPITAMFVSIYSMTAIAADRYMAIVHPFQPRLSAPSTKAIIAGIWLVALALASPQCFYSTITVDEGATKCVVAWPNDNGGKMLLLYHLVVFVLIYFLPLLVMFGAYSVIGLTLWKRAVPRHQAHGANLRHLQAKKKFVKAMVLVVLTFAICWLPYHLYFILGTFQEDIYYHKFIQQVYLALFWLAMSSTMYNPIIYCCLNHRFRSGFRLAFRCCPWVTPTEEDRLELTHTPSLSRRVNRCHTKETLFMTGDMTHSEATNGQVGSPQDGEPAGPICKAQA

Mus musculus [7] = test: Tested for antinociceptive activity against mouse hotplate test for 60 min after oral administration of 40 mg/kg (P*<0.05); assay type: functional
Procedure, shortened: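 Male CD1 mice (25-30 g) on a 55 ± 0.2 °C plate; forepaw-licking latency measured 60 min after oral 40 mg/kg given in water (soluble) or 0.2% hydroxypropylcellulose (insoluble); % increase of reaction time versus vehicle controls; groups of 12 animals; Dunnett t-test.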

Substance-K receptor [8] = biological target: T4, Substance-K receptor (Homo sapiens, UniProt P21452); test: Tested for binding affinity against human NK-2 receptor
T4 sequence (P21452 whole entry): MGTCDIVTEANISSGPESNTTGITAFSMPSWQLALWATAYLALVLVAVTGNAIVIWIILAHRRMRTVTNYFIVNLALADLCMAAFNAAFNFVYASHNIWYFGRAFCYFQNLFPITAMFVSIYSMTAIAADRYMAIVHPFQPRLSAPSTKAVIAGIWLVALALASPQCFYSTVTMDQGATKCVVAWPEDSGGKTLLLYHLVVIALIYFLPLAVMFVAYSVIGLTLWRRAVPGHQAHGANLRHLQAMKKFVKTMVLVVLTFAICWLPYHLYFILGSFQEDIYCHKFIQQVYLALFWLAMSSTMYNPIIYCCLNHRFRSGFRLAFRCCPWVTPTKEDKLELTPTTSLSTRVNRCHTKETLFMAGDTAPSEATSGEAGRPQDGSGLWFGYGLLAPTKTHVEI

[9] = biological target: Substance-P receptor (Oryctolagus cuniculus); test: Tested for antagonist activity against NK1 receptor in rabbit vena cava by using substance P (SP) as agonist; settings: read-out: pA2 (converted)
Substance-P receptor [10] = biological target: Substance-P receptor (Rattus norvegicus, UniProt P14600); test: Tested for binding affinity against rat NK-1 receptor
[11] = Solubility was evaluated; assay type: physicochemical
Rattus norvegicus [12] = species on record: Rattus norvegicus; test: Tested for its ability to promote degranulation of rat peritoneal mast cells; assay type: functional, cell-based
Procedure, shortened: (§4)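 Peritoneal mast cells lavaged from male Sprague-Dawley rats (350-400 g), buffer pH 6.8, 2 × 10^4 cells/mL, preincubated 10 min at 37 °C, then exposed to compound (10^-7 to 10^-4 M, in water or DMSO) 10 min at 37 °C; iced, centrifuged; histamine in supernatant and pellet measured fluorimetrically with o-phthalaldehyde, as % of total.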

[13] = as §2; assay type: tissue-based
[14] = as §3; assay type: tissue-based
Mus musculus [15] = test: Tested for antinociceptive activity against mouse hotplate test for 10 min after intravenous injection at 0.5 […] (P*<0.01); assay type: functional
Substance-K receptor [16] = biological target: T4, Substance-K receptor; test: Tested for binding affinity against human NK-2 receptor transfected on CHO cells using [125I]-His] NKA as radioligand; assay type: cell-based
Substance-K receptor [17] = biological target: T3, Substance-K receptor; test: Tested for binding affinity against rat NK-2 receptor transfected on CHO cells using [125I]-His] NKA as radioligand; assay type: cell-based
Rattus norvegicus [18] = species on record: Rattus norvegicus; test: Tested for its ability to promote degranulation of rat peritoneal mast cells at 0.1 mM or lower; No degranulation; assay type: functional, cell-based; procedure, shortened: as §4

Sequence of Substance-P receptor (Rattus norvegicus, UniProt P14600) (P14600 whole entry): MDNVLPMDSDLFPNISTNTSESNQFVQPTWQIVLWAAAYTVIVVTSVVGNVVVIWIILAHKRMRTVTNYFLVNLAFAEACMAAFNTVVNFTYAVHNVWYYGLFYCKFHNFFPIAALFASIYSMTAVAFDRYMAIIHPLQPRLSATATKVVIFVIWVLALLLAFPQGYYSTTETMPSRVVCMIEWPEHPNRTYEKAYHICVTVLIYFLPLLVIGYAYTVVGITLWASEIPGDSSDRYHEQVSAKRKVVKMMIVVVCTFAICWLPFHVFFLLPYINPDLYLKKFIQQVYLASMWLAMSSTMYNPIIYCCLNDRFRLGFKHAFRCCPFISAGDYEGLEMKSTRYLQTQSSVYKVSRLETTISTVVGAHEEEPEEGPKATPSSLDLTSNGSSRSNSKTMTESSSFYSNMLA
Sequence of Substance-P receptor (Homo sapiens, UniProt P25103) (P25103 whole entry): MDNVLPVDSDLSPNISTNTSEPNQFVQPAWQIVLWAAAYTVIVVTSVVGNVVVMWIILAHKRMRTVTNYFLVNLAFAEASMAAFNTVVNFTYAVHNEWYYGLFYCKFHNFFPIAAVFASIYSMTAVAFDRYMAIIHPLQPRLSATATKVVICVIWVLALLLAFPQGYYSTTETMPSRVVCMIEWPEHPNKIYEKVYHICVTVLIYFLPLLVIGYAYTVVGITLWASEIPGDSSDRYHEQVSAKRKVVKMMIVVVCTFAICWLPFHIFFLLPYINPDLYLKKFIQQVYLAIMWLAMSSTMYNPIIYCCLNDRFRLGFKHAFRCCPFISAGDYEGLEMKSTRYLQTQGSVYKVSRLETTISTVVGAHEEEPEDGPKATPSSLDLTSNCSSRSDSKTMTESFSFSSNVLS

Structure (SMILES)	Kb (Neuromedin-K receptor)	Kb (Substance-K receptor [3])	Increase (Mus musculus [5])	Increase (Mus musculus [7])	Kb [9]	solubility [11]	other results
CC(C)C[C@H](NC(=O)[C@H](CC(C)C)NC(=O)[C@@H](Cc1c[nH]c2ccccc12)NC(=O)[C@H](Cc1ccccc1)NC(=O)[C@@H](Cc1c[nH]c2ccccc12)NC(=O)[C@H](CCC(N)=O)NC(=O)[C@H](CCC(N)=O)NC(=O)[C@@H]1CCCN1C(=O)[C@H](CCCCN)NC(=O)[C@@H]1CCCN1C(=O)[C@H](N)CCCN=C(N)N)C(N)=O (HELM PEPTIDE1{[dR].P.K.P.Q.Q.[dW].F.[dW].L.L.[am]}$$$$V2.0)	0.631 µM						Ki (Mus musculus [1]): 2.6 µM; Ki (Rattus norvegicus [2]): 2.6 µM
CN(Cc1ccccc1)C(=O)[C@H](Cc1ccccc1)NC(=O)[C@@H](Cc1cn(C(=O)OCCCCCCN)c2ccccc12)NC(=O)C[C@@H]1NC(=O)[C@@H]2C3CCC(CC3)N2C1=O	10 µM	10 µM	40%	62%	0.0398 µM	40 mg/mL (≈ 48100 µM)	IC50 (Substance-P receptor [4]): 0.034 µM; IC50 (Substance-K receptor [6]): 0.244 µM; IC50 (Substance-K receptor [8]): 0.046 µM; IC50 (Substance-P receptor [10]): 3.14 µM; IC50 (Rattus norvegicus [12]): 13 µM
CC(=O)n1cc(C[C@@H](NC(=O)C[C@@H]2NC(=O)[C@@H]3C4CCC(CC4)N3C2=O)C(=O)N[C@@H](Cc2ccccc2)C(=O)N(C)Cc2ccccc2)c2ccccc21	0.1 µM	0.126 µM			0.0501 µM	< 0.01 mg/mL	
CN(Cc1ccccc1)C(=O)[C@H](Cc1ccccc1)NC(=O)[C@@H](Cc1cn(C(=O)CCCCCCN)c2ccccc12)NC(=O)C[C@@H]1NC(=O)[C@@H]2C3CCC(CC3)N2C1=O	2 µM	20 µM	54%	62%		43 mg/mL (≈ 52700 µM)	IC50 (Substance-K receptor [6]): 0.188 µM; IC50 (Substance-K receptor [8]): 0.045 µM; IC50 (Rattus norvegicus [12]): 13 µM
CN(Cc1ccccc1)C(=O)[C@H](Cc1ccccc1)NC(=O)[C@@H](Cc1cn(C(=O)OC(C)(C)C)c2ccccc12)NC(=O)C[C@@H]1NC(=O)[C@@H]2C3CCC(CC3)N2C1=O	1.26 µM	12.6 µM			0.126 µM	< 0.01 mg/mL	
CN(Cc1ccccc1)C(=O)[C@H](Cc1ccccc1)NC(=O)[C@@H](Cc1cn(C(=O)CCC(=O)O)c2ccccc12)NC(=O)C[C@@H]1NC(=O)[C@@H]2C3CCC(CC3)N2C1=O	12.6 µM	15.8 µM	42%	53%	0.126 µM	45 mg/mL (≈ 57000 µM)	IC50 (Substance-P receptor [4]): 0.085 µM; IC50 (Substance-K receptor [6]): 0.388 µM; IC50 (Substance-K receptor [8]): 0.129 µM; IC50 (Substance-P receptor [10]): 14.5 µM
CSCC[C@@H](NC(=O)[C@H](CC(C)C)NC(=O)CNC(=O)[C@H](Cc1ccccc1)NC(=O)[C@H](Cc1ccccc1)NC(=O)[C@H](CCC(N)=O)NC(=O)[C@H](CCC(N)=O)NC(=O)[C@@H]1CCCN1)C(N)=O							Ki [13]: 0.75 µM; Ki [14]: 0.75 µM
CN(Cc1ccccc1)C(=O)[C@H](Cc1ccccc1)NC(=O)[C@@H](Cc1cn(C(=O)OCc2ccccc2)c2ccccc12)NC(=O)C[C@@H]1NC(=O)[C@@H]2C3CCC(CC3)N2C1=O	1.58 µM	1.26 µM			0.158 µM	< 0.01 mg/mL	
CN(Cc1ccccc1)C(=O)[C@H](Cc1ccccc1)NC(=O)[C@@H](Cc1c[nH]c2ccccc12)NC(=O)C[C@@H]1NC(=O)[C@@H]2C3CCC(CC3)N2C1=O	1.58 µM	2 µM		74%		< 0.01 mg/mL	Increase (Mus musculus [15]): 66%; IC50 (Substance-K receptor [16]): 0.065 µM; IC50 (Substance-K receptor [17]): 0.065 µM; IC50 (Rattus norvegicus [18]): Not Active
CCCCCCCC(=O)n1cc(C[C@@H](NC(=O)C[C@@H]2NC(=O)[C@@H]3C4CCC(CC4)N3C2=O)C(=O)N[C@@H](Cc2ccccc2)C(=O)N(C)Cc2ccccc2)c2ccccc21	12.6 µM	15.8 µM			12.6 µM	< 0.01 mg/mL	
CN(Cc1ccccc1)C(=O)[C@H](Cc1ccccc1)NC(=O)[C@@H](Cc1cn(C=O)c2ccccc12)NC(=O)C[C@@H]1NC(=O)[C@@H]2C3CCC(CC3)N2C1=O	12.6 µM	12.6 µM	51%	33%		< 0.01 mg/mL	IC50 (Substance-K receptor [16]): 0.017 µM; IC50 (Substance-K receptor [17]): 0.142 µM; IC50 (Rattus norvegicus [18]): Not Active
COC(=O)n1cc(C[C@@H](NC(=O)C[C@@H]2NC(=O)[C@@H]3C4CCC(CC4)N3C2=O)C(=O)N[C@@H](Cc2ccccc2)C(=O)N(C)Cc2ccccc2)c2ccccc21	0.158 µM	15.8 µM			0.1 µM	< 0.01 mg/mL	
